# Source: article PMC6682138 (ACS Omega, 2019)
# Test system: A549 cells
# Assay: MTT cytotoxicity assay, A549
# Assay type: cell-based, human
# Conditions: read-out: IC50 A549, 24 h incubation
# Method in brief: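 MTT assay. Cells seeded at 2 × 10^4 per well. A549 and HeLa S3 were maintained in DMEM with 10% FBS, 2 mM L-glutamine and antibiotics at 37 °C, 5% CO2. Test compound in DMSO (0.5%) applied at 100–3.125 μM for 24 h. After a PBS wash, cells received fresh DMEM with MTT (5 mg/mL) for 3–4 h in the dark. DMSO was added and absorbance read at 570 nm. Inhibition % = (A−B)/A × 100 versus untreated control, and IC50 taken from viability–concentration curves.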
structure (smiles),measurement,value
"N.N.[Cl][Pt][Cl] [cisplatin, reference compound]",IC50,18 ± 3.1 µM
